Measurements taken from ChEMBL document CHEMBL2401731, “Synthesis and pharmacological evaluation of 2-aryloxy/arylamino-5-cyanobenzenesulfonylureas as novel thromboxane A₂ receptor antagonists” (Eur J Med Chem, 2013).
Active and inactive are the calls of the source. No cut-off for these calls is given here.

Legend:
Thromboxane A2 receptor [1] = target: T1, Thromboxane A2 receptor (Homo sapiens, UniProt P21731); test: Antagonist activity at human thromboxane A2 receptor beta over-expressed in HEK293 cells assessed as inhibition of U-46619-induced intracellular calcium mobilization mobilization by fluorescence assay; assay type: functional, cell-based
T1 sequence (P21731 whole entry): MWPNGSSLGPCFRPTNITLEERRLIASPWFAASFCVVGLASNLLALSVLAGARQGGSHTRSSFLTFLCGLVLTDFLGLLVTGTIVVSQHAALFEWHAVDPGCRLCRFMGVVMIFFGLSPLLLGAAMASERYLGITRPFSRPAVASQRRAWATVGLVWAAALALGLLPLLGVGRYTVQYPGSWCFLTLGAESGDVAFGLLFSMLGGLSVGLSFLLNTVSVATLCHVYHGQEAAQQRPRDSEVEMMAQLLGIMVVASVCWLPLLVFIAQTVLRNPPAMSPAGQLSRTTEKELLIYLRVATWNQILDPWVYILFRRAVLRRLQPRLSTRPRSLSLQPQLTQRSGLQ
Method in brief: (§1)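 HEK293 cells stably expressing HA-tagged TPα or TPβ, grown in DMEM/10% FBS. Trypsinized cells washed in Krebs-HEPES buffer, pH 7.4, loaded 1 h with Fluo-4/AM, rinsed, 150,000 cells/well. Compound at 10^-9 to 10^-5 M final, then stimulated with U-46619. Fluorescence read at 538 nm, calibrated to [Ca2+]i with Triton X-100/EGTA. IC50 from concentration-response curves, three independent experiments.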

Thromboxane A2 receptor [2] = target: T1, Thromboxane A2 receptor; test: Antagonist activity at human thromboxane A2 receptor alpha over-expressed in HEK293 cells assessed as inhibition of U-46619-induced intracellular calcium mobilization by fluorescence assay; assay type: functional, cell-based; method in brief: as §1
Homo sapiens = organism: Homo sapiens; test: Selectivity index, ratio of IC50 for human thromboxane A2 receptor alpha to IC50 for human thromboxane A2 receptor beta
Method in brief: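 IC50 at TPα divided by IC50 at TPβ. Both IC50s come from U-46619-stimulated Fluo-4 calcium mobilization in HEK293 cells stably expressing each isoform. Mean ± SD of three separate experiments.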

Platelet = test: Antiplatelet activity against human platelets assessed as inhibition of U-46619-induced platelet aggregation at 10 uM after 1 min; assay type: functional, cell-based
[3] = Antiplatelet activity against human platelets assessed as inhibition of U-46619-induced platelet aggregation at 1 uM after 1 min; assay type: functional, cell-based
Method in brief: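 Human platelet-rich plasma is taken from donors free of medication for at least 14 days, obtained at 100×g for 10 min, and adjusted to […] with platelet-poor plasma. Platelets incubated with test sample or 0.1% DMSO at 37 °C for 1 min, then U-46619 added to trigger aggregation. Aggregation measured by light transmission. Means ± SD, n ≥ 2.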

| SMILES | IC50 (Thromboxane A2 receptor [1]) | IC50 (Thromboxane A2 receptor [2]) | Ratio IC50 (Homo sapiens) | IC50 [3] | inhibition (Platelet) |
| --- | --- | --- | --- | --- | --- |
| Cc1ccc(Nc2ccc(C#N)cc2S(=O)(=O)NC(=O)NC(C)C)cc1 | 4.22 µM | 4.11 µM | 0.9 | – | Active |
| CC(C)(C)NC(=O)NS(=O)(=O)c1cc(C#N)ccc1Oc1ccc(Cl)cc1 | 5.27 µM | 5.64 µM | 1.1 | – | – |
| CCCCCNC(=O)NS(=O)(=O)c1cc(C#N)ccc1Nc1ccc(C)cc1 | 2.06 µM | 1.04 µM | 0.5 | – | Active |
| CC(C)NC(=O)NS(=O)(=O)c1cc(C#N)ccc1Oc1ccc(I)cc1 | 9.49 µM | 9.52 µM | 1 | – | – |
| CC(C)NC(=O)NS(=O)(=O)c1cc(C#N)ccc1Nc1ccc(F)cc1 | 7.83 µM | 8.17 µM | 1.04 | – | – |
| CC(C)NC(=O)NS(=O)(=O)c1cc(C#N)ccc1Oc1ccc(Br)cc1 | 9.13 µM | 9.47 µM | 1 | – | – |
| CC(C)(C)NC(=O)NS(=O)(=O)c1cc(C#N)ccc1Oc1ccc(Br)cc1 | 5.31 µM | 5.88 µM | 1.1 | – | – |
| CCCCCNC(=O)NS(=O)(=O)c1cc(C#N)ccc1Oc1ccc(F)cc1 | 9.53 µM | 9.43 µM | 0.9 | – | – |
| Cc1cccc(Oc2ccc(C#N)cc2S(=O)(=O)NC(=O)NC(C)(C)C)c1 | 0.69 µM | 1.05 µM | – | 0.705 µM | Active |
| CC(C)(C)NC(=O)NS(=O)(=O)c1cc(C#N)ccc1Oc1ccc(F)cc1 | 3.89 µM | 4.35 µM | 1.2 | – | – |
| Cc1ccc(Nc2ccc([N+](=O)[O-])cc2S(=O)(=O)NC(=O)NC(C)(C)C)cc1 | 0.62 µM | 0.7 µM | 1.1 | 0.509 µM | – |
| CCCCCNC(=O)NS(=O)(=O)c1cc(C#N)ccc1Oc1ccc(C)cc1 | 0.63 µM | 0.9 µM | 1.4 | – | Active |
| CC(C)(C)NC(=O)NS(=O)(=O)c1cc(C#N)ccc1Nc1ccc(F)cc1 | 4.91 µM | 4.64 µM | 0.95 | – | – |
| Cc1ccc(Oc2ccc(C#N)cc2S(=O)(=O)NC(=O)NC(C)(C)C)cc1 | 0.68 µM | 0.75 µM | – | 0.649 µM | Active |
| Cc1ccccc1Nc1ccc(C#N)cc1S(=O)(=O)NC(=O)NC(C)(C)C | 4.78 µM | 2.75 µM | – | 0.971 µM | Active |
| CCCCCNC(=O)NS(=O)(=O)c1cc(C#N)ccc1Nc1ccccc1C | 7.85 µM | 3.19 µM | 0.4 | – | Active |
| CCCCCNC(=O)NS(=O)(=O)c1cc(C#N)ccc1Oc1ccc(Br)cc1 | 9.54 µM | 8.52 µM | 0.9 | – | – |

Further molecules by falling IC50 (Thromboxane A2 receptor [1]), results first:

| IC50 (Thromboxane A2 receptor [1]) | IC50 (Thromboxane A2 receptor [2]) | Ratio IC50 (Homo sapiens) | IC50 [3] | SMILES | inhibition (Platelet) |
| --- | --- | --- | --- | --- | --- |
| 10.1 µM | 7.24 µM | 0.7 | – | Cc1ccccc1Nc1ccc(C#N)cc1S(=O)(=O)NC(=O)NC(C)C | Active |
| 9.49 µM | 9.52 µM | 1 | – | CCCCCNC(=O)NS(=O)(=O)c1cc(C#N)ccc1Oc1ccc(I)cc1 | – |
| 9.3 µM | 9.62 µM | 1 | – | CC(C)NC(=O)NS(=O)(=O)c1cc(C#N)ccc1Oc1ccc(F)cc1 | – |
| 9.11 µM | 9.5 µM | 1 | – | Cc1cccc(Nc2ccc(C#N)cc2S(=O)(=O)NC(=O)NC(C)C)c1 | Active |
| 8.72 µM | 8.64 µM | 0.9 | – | CCCCCNC(=O)NS(=O)(=O)c1cc(C#N)ccc1Oc1ccc(Cl)cc1 | – |
| 8.49 µM | 9.46 µM | 1.1 | – | CC(C)NC(=O)NS(=O)(=O)c1cc(C#N)ccc1Oc1ccc(Cl)cc1 | – |
| 6.45 µM | 6.78 µM | 1.05 | – | CCCCCNC(=O)NS(=O)(=O)c1cc(C#N)ccc1Nc1ccc(F)cc1 | – |
| 6.13 µM | 8.68 µM | 1.4 | – | Cc1ccccc1Oc1ccc(C#N)cc1S(=O)(=O)NC(=O)NC(C)C | Active |
| 5.54 µM | 5.52 µM | 0.9 | – | CC(C)(C)NC(=O)NS(=O)(=O)c1cc(C#N)ccc1Oc1ccc(I)cc1 | – |
| 2.33 µM | 2.95 µM | 1.3 | – | CCCCCNC(=O)NS(=O)(=O)c1cc(C#N)ccc1Nc1cccc(C)c1 | Active |
| 2.2 µM | 1.59 µM | 0.7 | 0.726 µM | Cc1cccc(Nc2ccc(C#N)cc2S(=O)(=O)NC(=O)NC(C)(C)C)c1 | Active |
| 1.78 µM | 2.24 µM | 1.3 | – | CCCCCNC(=O)NS(=O)(=O)c1cc(C#N)ccc1Oc1ccccc1C | Active |
| 1.69 µM | 2.38 µM | 1.4 | – | Cc1cccc(Oc2ccc(C#N)cc2S(=O)(=O)NC(=O)NC(C)C)c1 | Active |
| 1.47 µM | 3.69 µM | – | 0.966 µM | Cc1ccccc1Oc1ccc(C#N)cc1S(=O)(=O)NC(=O)NC(C)(C)C | Active |
| 1.35 µM | 3.05 µM | 2.3 | – | Cc1ccc(Oc2ccc(C#N)cc2S(=O)(=O)NC(=O)NC(C)C)cc1 | Active |
| 1.04 µM | 0.85 µM | – | 0.504 µM | Cc1ccc(Nc2ccc(C#N)cc2S(=O)(=O)NC(=O)NC(C)(C)C)cc1 | Active |
| 0.68 µM | 1.33 µM | 2 | – | CCCCCNC(=O)NS(=O)(=O)c1cc(C#N)ccc1Oc1cccc(C)c1 | Active |
